Measured values of several laboratories.
Protocols differ between the studies behind these lines.
Target: Phosphorylase b kinase gamma catalytic chain, skeletal muscle/heart isoform (PHKG1, Homo sapiens, UniProt Q16816)

`O=C(Nc1cnc(Oc2ccc(F)cc2)nc1)N1CCc2ncccc2[C@@H]1c1ccc(F)cc1` gave a remaining binding of 100% (cell-free assay, competition with immobilised ligand; 1 µM).
`CCCCNc1ncc2c(-c3ccc(F)cc3)nn(C[C@H]3CC[C@H](N)CC3)c2n1` gave an inhibition of 26.4% (target engagement in cells, inhibitor, chemoproteomics; 20 mM).
The inhibition of `CC/C(=N\NC(=O)NCc1cccc(O)c1)c1ccc(O)c(C)c1O` is reported as -1.8% (enzyme activity, inhibitor; 0.1 µM).
For `Oc1cccc(-c2nc(N3CCOCC3)c3oc4ncccc4c3n2)c1`, the remaining activity was 84% (enzyme activity, inhibitor; 10 µM).
For `CC(C)(C)c1nc(-c2cccc(NS(=O)(=O)c3c(F)cccc3F)c2F)c(-c2ccnc(N)n2)s1`, the remaining activity was 97% (enzyme activity, inhibitor, radiometric; 1 µM).
`FC(F)c1nc2ccccc2n1-c1nc(N2CCOCC2)nc(N2CCOCC2)n1` has a remaining activity of 94% (enzyme activity, inhibitor; 10 µM).
With `N#CCCc1ccc2c(c1)-c1[nH]c3ccc([N+](=O)[O-])cc3c1CC(=O)N2` the remaining signal was 7.72% (cell-free assay; 0.5 µM).
The remaining binding of `N[C@@H]1CCN(c2nccc(-c3cnn4ncccc34)n2)C1` is reported as 100% (binding; 1 µM).
`CNC(=O)c1ccc(Nc2ncc(C(F)(F)F)c(NCc3nccnc3N(C)S(C)(=O)=O)n2)cc1` has a remaining binding of 100% (cell-free assay, competition with immobilised ligand; 0.1 µM).
With `Cc1ccc(C(=O)NCc2ccsc2)cc1C#Cc1cn(C(C)C)c2ncnc(N)c12` the activity vs control was 107% (enzyme activity, inhibitor; 1 µM).
The inhibition of `COc1cccc2c(NCc3ccccc3)nc(-n3c(N)nc4ccccc43)nc12` is reported as 6.1% (target engagement in cells, inhibitor, chemoproteomics; 20 mM).
With `Nc1ncnc2occ(-c3ccc(NC(=O)Nc4cc(C(F)(F)F)ccc4F)cc3)c12` the remaining signal was 92% (cell-free assay, inhibitor; 20 µM).
With `CNCc1ccccc1-c1csc([C@H](C)Nc2nc(C)nc3cc(OC)c(OC)cc23)c1` the remaining binding was 87% (cell-free assay, competition with immobilised ligand; 1 µM).
`COc1cc2ncnc(Nc3ccc(Oc4ccccc4)cc3C)c2cc1OC` has an inhibition of -1% (enzyme activity, inhibitor; 1 µM).
For `CS(=O)(=O)c1cc(C2(NC(=O)c3cncc4c3cnn4-c3ccc(F)cc3)CC2)ccn1`, the remaining binding was 78% (cell-free assay, competition with immobilised ligand; 1 µM).
`Nc1nc(Nc2ccccc2)sc1C(=O)c1c(F)cccc1F` has a remaining activity of 88% (enzyme activity, inhibitor; 10 µM).
With `CCCOc1ccc([C@H]2[C@H](C(=O)O)[C@@H](c3ccc4c(c3)OCO4)CN2CC(=O)Nc2c(CC)cccc2CC)cc1` the remaining binding was 99% (cell-free assay, competition with immobilised ligand; 1 µM).
For `O=C(Nc1cnn(-c2csc(C(=O)NC3COC3)c2)c1)Nc1c(F)cccc1Cl`, the remaining activity was 91.2% (enzyme activity, inhibitor; 5 µM).
For `NS(=O)(=O)c1cc(NC(=O)Cc2ccccc2)ccc1Oc1cccc(Cl)c1`, the remaining binding was 87% (cell-free assay, competition with immobilised ligand; 1 µM).
For `Cc1ccc(C(=O)Nc2ccc(CN3CCN(C)CC3)c(C(F)(F)F)c2)cc1C#Cc1cnc2cccnn12`, the remaining activity was 100% (enzyme activity, inhibitor; 23.5 nM).
